The source made the active and inactive calls. No cut-off for these calls is given here.
Assays:
Type in all cases: cell-based
[1] = target: T1, Dual specificity mitogen-activated protein kinase kinase 6 (Homo sapiens) (UniProt P52564); experiment: Inhibition of MAP2K6 in human SKCO1 cells at 1 uM after 4 hrs using biotin labeled DVKPSNVLINALGQVK probe by mass-spectrometric analysis relative to control
T1 sequence (whole entry): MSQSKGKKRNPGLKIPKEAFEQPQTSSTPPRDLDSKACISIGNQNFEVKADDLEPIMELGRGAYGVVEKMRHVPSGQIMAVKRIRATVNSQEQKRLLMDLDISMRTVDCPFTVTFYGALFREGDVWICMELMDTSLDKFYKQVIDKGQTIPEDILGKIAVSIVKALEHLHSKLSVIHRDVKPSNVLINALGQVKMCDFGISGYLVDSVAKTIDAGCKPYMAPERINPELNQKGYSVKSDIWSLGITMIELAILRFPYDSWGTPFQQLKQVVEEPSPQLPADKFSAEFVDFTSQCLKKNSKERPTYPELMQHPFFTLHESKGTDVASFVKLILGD

[2] = target: Tyrosine-protein kinase receptor UFO (Homo sapiens) (UniProt P30530); experiment: Inhibition of AXL in human SKCO1 cells at 1 uM after 4 hrs using biotin labeled NCMLNENMSVCVADFGLSKK probe by mass-spectrometric analysis relative to control
Sequence of Tyrosine-protein kinase receptor UFO (Homo sapiens) (P30530 whole entry): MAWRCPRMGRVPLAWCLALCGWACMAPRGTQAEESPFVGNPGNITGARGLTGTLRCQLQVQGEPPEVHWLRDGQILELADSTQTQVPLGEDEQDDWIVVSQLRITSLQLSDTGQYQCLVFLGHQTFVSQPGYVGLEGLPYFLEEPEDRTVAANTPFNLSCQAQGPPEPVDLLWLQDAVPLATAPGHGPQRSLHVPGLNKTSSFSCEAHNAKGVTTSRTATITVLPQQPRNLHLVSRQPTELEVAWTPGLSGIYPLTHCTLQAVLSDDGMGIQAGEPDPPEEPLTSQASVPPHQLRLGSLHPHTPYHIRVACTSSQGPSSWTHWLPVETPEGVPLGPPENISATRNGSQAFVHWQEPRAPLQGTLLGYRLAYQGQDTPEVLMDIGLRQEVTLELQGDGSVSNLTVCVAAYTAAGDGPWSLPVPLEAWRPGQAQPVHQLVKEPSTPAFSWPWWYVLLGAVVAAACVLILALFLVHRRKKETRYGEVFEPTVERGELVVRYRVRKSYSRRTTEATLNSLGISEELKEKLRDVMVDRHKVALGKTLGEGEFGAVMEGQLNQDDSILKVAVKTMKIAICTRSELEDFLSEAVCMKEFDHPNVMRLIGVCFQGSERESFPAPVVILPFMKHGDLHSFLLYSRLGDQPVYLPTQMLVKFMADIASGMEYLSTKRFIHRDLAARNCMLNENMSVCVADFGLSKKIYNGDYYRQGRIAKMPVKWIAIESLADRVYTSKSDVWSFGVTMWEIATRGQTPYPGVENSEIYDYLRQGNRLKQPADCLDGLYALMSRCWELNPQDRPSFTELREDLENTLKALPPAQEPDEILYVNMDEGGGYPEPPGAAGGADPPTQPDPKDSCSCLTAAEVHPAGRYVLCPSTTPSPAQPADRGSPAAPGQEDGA

[3] = target: 182 kDa tankyrase-1-binding protein (Homo sapiens) (UniProt Q9C0C2); experiment: Binding affinity to TNKS1BP1 in human NCI-H358 cells at 1 uM by mass spectrometry based pull down assay
[4] = target: Protein arginine N-methyltransferase 5 (Homo sapiens) (UniProt O14744); experiment: Binding affinity to PRMT5 in human NCI-H23 cells at 1 uM by mass spectrometry based pull down assay
Sequence of Protein arginine N-methyltransferase 5 (Homo sapiens) (O14744 whole entry): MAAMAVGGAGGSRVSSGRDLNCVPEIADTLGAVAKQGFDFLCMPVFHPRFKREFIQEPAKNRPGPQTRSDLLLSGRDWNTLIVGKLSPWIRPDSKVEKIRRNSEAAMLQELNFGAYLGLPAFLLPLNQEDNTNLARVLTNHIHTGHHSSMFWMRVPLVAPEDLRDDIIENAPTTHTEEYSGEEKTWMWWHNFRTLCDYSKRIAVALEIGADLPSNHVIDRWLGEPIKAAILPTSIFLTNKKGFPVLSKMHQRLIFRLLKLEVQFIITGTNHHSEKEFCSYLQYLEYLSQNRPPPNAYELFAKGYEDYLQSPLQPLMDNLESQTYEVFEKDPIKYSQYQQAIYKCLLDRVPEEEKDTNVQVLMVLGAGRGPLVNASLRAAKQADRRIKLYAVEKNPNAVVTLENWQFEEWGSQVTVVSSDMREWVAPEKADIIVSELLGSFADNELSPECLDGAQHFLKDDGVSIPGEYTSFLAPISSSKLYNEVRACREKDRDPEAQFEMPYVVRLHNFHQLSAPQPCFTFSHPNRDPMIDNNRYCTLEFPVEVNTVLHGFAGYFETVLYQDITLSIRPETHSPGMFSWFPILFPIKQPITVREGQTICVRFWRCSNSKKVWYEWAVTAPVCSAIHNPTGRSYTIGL

[5] = target: Dual specificity mitogen-activated protein kinase kinase 2 (Homo sapiens) (UniProt P36507); experiment: Binding affinity to MAP2K2 in human NCI-H358 cells at 1 uM by mass spectrometry based pull down assay
[6] = target: Actin-related protein 3 (Homo sapiens) (UniProt P61158); experiment: Binding affinity to ACTR3 in human NCI-H358 cells at 1 uM by mass spectrometry based pull down assay
How it was run: (§1)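 NCI-H23 or NCI-H358 cells were grown and lysed. Lysates were incubated overnight at 4 °C with 1 μM biotinylated covalent probe or DMSO, then pulled down on streptavidin beads. Proteins were run on polyacrylamide gels and stained with Coomassie. Bands were excised, digested and identified by mass spectrometry.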

[7] = target: Myosin regulatory light chain 12B (Homo sapiens) (UniProt O14950); experiment: Binding affinity to MYL12B in human NCI-H358 cells at 1 uM by mass spectrometry based pull down assay
Sequence of Myosin regulatory light chain 12B (Homo sapiens) (O14950 whole entry): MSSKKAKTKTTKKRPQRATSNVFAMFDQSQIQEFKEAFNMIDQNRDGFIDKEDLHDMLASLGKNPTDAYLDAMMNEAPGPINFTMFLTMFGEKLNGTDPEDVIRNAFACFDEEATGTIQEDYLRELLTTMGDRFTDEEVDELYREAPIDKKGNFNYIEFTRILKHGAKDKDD

[8] = target: Glycogen phosphorylase, brain form (Homo sapiens) (UniProt P11216); experiment: Binding affinity to PYGB in human NCI-H358 cells at 1 uM by mass spectrometry based pull down assay
Sequence of Glycogen phosphorylase, brain form (Homo sapiens) (P11216 whole entry): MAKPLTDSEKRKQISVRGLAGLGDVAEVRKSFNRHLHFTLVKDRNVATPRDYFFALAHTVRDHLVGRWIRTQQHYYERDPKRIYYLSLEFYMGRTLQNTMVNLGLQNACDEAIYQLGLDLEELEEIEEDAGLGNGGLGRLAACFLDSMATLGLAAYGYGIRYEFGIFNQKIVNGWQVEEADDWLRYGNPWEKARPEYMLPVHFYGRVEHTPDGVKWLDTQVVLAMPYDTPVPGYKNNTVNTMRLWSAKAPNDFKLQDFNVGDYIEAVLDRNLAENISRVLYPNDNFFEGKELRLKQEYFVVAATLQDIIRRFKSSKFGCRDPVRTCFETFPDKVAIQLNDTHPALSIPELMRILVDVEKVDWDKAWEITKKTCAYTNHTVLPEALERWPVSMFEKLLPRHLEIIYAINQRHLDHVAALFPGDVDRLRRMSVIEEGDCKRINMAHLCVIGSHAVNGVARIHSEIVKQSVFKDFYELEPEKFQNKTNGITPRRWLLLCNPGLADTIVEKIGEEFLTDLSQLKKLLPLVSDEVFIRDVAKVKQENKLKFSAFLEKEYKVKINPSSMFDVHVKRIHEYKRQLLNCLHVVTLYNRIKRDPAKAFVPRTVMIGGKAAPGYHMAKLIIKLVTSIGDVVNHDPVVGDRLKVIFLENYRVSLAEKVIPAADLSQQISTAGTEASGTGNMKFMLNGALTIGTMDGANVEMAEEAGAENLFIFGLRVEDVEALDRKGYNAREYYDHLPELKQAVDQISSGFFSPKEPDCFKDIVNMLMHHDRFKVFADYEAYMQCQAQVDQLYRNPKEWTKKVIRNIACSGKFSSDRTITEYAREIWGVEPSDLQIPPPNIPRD

[9] = target: Methionine--tRNA ligase, cytoplasmic (Homo sapiens) (UniProt P56192); experiment: Binding affinity to MARS in human NCI-H358 cells at 1 uM by mass spectrometry based pull down assay
[10] = target: Tropomyosin alpha-3 chain (Homo sapiens) (UniProt P06753); experiment: Binding affinity to TPM3 in human NCI-H23 cells at 1 uM by mass spectrometry based pull down assay
[11] = target: Poly(rC)-binding protein 1 (Homo sapiens) (UniProt Q15365); experiment: Binding affinity to PCBP1 in human NCI-H358 cells at 1 uM by mass spectrometry based pull down assay
[12] = target: Very-long-chain 3-oxoacyl-CoA reductase (Homo sapiens) (UniProt Q53GQ0); experiment: Binding affinity to HSD17B12 in human NCI-H358 cells at 1 uM by mass spectrometry based pull down assay
Sequence of Very-long-chain 3-oxoacyl-CoA reductase (Homo sapiens) (Q53GQ0 whole entry): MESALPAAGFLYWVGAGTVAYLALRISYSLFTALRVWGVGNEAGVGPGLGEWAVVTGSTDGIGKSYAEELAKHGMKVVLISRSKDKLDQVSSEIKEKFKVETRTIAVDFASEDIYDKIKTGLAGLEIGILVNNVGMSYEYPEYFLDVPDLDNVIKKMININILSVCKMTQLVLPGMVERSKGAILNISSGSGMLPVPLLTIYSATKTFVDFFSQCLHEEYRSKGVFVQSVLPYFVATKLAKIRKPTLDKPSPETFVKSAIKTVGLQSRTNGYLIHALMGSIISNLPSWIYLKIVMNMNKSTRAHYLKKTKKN

[13] = target: Thioredoxin reductase 1, cytoplasmic (Homo sapiens) (UniProt Q16881); experiment: Binding affinity to TXNRD1 in human NCI-H358 cells at 1 uM by mass spectrometry based pull down assay
[14] = target: Aldehyde dehydrogenase family 16 member A1 (Homo sapiens) (UniProt Q8IZ83); experiment: Binding affinity to ALDH16A1 in human NCI-H23 cells at 1 uM by mass spectrometry based pull down assay; how it was run: as §1
Sequence of Aldehyde dehydrogenase family 16 member A1 (Homo sapiens) (Q8IZ83 whole entry): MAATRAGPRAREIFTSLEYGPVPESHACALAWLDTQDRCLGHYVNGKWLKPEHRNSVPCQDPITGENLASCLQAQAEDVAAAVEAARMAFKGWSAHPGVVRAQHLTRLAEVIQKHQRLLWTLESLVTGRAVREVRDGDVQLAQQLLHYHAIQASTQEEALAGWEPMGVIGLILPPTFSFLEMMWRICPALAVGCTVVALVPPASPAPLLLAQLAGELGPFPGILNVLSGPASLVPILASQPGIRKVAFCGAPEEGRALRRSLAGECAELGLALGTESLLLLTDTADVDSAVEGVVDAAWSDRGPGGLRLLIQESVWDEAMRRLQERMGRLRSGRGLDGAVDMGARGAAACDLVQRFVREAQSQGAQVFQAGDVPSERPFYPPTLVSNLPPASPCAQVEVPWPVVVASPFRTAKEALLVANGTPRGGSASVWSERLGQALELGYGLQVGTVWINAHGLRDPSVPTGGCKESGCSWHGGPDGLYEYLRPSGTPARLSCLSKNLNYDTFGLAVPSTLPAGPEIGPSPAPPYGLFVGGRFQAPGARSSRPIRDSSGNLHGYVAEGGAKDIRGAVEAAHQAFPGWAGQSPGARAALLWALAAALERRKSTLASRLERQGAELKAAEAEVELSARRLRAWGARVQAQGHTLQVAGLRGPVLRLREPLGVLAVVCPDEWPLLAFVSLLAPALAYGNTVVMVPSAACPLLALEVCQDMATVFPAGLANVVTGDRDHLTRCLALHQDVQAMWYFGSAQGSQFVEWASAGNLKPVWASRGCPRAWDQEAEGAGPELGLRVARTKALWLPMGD

[15] = target: T2, Serine/threonine-protein kinase D2 (Homo sapiens) (UniProt Q9BZL6); experiment: Binding affinity to PRKD2 in human NCI-H23 cells at 1 uM by mass spectrometry based pull down assay
T2 sequence (whole entry): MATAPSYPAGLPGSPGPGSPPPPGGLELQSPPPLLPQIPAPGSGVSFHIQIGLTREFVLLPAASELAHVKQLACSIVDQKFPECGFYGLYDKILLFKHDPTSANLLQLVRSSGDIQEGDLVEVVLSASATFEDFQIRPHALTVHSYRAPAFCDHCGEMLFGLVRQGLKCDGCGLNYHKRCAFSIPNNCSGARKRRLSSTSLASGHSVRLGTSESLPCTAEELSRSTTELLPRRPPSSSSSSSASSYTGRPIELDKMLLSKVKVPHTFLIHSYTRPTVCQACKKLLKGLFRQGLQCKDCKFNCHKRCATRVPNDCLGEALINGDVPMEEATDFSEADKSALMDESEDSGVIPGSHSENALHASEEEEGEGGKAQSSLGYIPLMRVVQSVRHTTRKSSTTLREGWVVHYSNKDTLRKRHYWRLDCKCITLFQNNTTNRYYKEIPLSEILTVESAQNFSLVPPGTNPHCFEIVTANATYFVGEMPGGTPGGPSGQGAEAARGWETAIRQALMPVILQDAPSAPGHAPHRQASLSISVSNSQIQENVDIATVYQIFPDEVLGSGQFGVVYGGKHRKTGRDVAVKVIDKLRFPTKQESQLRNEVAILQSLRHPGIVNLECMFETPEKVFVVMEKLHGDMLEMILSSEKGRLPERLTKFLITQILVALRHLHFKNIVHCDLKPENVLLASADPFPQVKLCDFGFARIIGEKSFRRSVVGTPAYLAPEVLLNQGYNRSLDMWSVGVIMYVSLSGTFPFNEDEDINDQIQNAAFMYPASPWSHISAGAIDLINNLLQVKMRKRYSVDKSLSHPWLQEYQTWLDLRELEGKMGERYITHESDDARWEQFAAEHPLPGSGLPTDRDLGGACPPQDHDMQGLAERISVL

[16] = target: Delta-1-pyrroline-5-carboxylate synthase (Homo sapiens) (UniProt P54886); experiment: Binding affinity to ALDH18A1 in human NCI-H358 cells at 1 uM by mass spectrometry based pull down assay; how it was run: as §1
[17] = target: AH receptor-interacting protein (Homo sapiens) (UniProt O00170); experiment: Binding affinity to AIP in human NCI-H358 cells at 1 uM by mass spectrometry based pull down assay; how it was run: as §1
Sequence of AH receptor-interacting protein (Homo sapiens) (O00170 whole entry): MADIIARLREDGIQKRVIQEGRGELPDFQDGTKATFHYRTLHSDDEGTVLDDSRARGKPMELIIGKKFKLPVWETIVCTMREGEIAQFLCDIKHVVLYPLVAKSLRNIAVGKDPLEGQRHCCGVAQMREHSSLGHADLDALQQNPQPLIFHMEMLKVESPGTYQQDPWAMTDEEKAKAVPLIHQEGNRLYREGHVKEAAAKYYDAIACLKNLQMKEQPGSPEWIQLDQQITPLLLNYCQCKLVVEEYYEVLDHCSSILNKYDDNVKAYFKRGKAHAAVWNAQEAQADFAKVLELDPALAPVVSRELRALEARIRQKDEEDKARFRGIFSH

[18] = target: Kelch-like ECH-associated protein 1 (Homo sapiens) (UniProt Q14145); experiment: Binding affinity to KEAP1 in human NCI-H23 cells at 1 uM by mass spectrometry based pull down assay
Sequence of Kelch-like ECH-associated protein 1 (Homo sapiens) (Q14145 whole entry): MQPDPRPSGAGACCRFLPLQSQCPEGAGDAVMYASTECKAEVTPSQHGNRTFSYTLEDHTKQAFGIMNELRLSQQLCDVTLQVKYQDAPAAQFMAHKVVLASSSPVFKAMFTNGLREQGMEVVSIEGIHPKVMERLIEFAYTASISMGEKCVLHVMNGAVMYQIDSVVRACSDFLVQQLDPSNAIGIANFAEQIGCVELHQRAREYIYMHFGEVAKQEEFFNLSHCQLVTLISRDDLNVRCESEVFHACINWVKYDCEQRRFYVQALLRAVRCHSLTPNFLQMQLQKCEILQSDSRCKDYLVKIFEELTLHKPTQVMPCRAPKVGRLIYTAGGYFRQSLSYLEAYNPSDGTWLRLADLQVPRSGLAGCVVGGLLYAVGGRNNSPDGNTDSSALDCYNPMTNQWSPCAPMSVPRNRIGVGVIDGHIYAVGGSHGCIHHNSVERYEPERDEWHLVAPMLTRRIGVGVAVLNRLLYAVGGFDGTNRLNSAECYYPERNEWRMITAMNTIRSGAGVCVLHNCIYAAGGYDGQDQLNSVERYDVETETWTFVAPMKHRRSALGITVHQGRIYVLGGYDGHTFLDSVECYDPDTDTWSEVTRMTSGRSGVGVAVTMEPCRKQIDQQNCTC

[19] = target: HCLS1-associated protein X-1 (Homo sapiens) (UniProt O00165); experiment: Binding affinity to HAX1 in human NCI-H23 cells at 1 uM by mass spectrometry based pull down assay
Sequence of HCLS1-associated protein X-1 (Homo sapiens) (O00165 whole entry): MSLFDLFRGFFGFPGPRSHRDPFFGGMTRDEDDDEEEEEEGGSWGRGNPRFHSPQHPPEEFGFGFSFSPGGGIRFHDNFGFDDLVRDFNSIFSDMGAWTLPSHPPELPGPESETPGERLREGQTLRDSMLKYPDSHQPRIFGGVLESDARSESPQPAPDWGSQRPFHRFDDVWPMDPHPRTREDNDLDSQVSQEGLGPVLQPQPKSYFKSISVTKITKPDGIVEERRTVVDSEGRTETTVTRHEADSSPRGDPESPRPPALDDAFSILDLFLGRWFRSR

Molecule `COc1cc(O)c2c(c1)/C=C/C[C@H](O)[C@H](O)C(=O)/C=C\C[C@H](C)OC2=O` has an inhibition [1] of 54.2%.
`C=CC(=O)Nc1ccccc1Nc1nc(Nc2ccc(N3CCN(C)CC3)cc2)ncc1Cl` was tested, and the inhibition [2] was 27.2%.
In the case of `C=CC(=O)Nc1ccccc1Nc1nc(Nc2ccc(N3CCN(CCOCCOCCOCCNC(=O)CCCC[C@@H]4SC[C@@H]5NC(=O)N[C@@H]54)CC3)cc2)ncc1Cl`, the Activity [3] is reported as “Active”, the Activity [4] is reported as “Active” and the Activity [5] is reported as “Active”. For the same molecule, the Activity [6] was “Active”, the Activity [7] was “Active” and the Activity [8] was “Active”. For the same molecule, the Activity [9] was “Active”, the Activity [10] was “Active” and the Activity [11] was “Active”. For the same molecule, the Activity [12] was “Active”, the Activity [13] was “Active” and the Activity [14] was “Active”. For the same molecule, the Activity [15] was “Active”, the Activity [16] was “Active” and the Activity [17] was “Active”. The Activity [18] was “Active” and the Activity [19] was “Active”.

Source: ChEMBL document CHEMBL4118021, “Studies of TAK1-centered polypharmacology with novel covalent TAK1 inhibitors” (Bioorg Med Chem, 2017)
